According to ChEMBL document CHEMBL4152390, “Discovery of the First-in-Class Dual Histone Deacetylase-Proteasome Inhibitor” (J Med Chem, 2018):
pIC50: −log10 of the molar value. The source made the active and inactive calls. The calls are words filed in the database; no cut-off is given here. Where a SMILES comes first, the peptide text is derived from it. The star is where a group is joined. Cbz = O=C(OCc1ccccc1)*

Assays:
PBMC = test: cells; type: ADME, cell-based; details: Homo sapiens, 72 h
SEM cells [1] = test: Inhibition of proteasome in human SEM cells assessed as increase in aggresome accumulation at 10 nM after 18 hrs by FACS analysis; type: cell-based
Outline: (§1)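 Cells treated 18 h, then stained with a proteostat aggresome dye plus DNA stain. Imaged by fluorescence microscopy (63X objective) or analysed by FACS, with aggresome propensity factor from relative mean fluorescence intensity.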

Homo sapiens = species: Homo sapiens; test: Inhibition of proteasome in human HL60 cells assessed as increase in cleaved PARP expression at 1 to 100 nM after 24 hrs by immunoblot assay; type: cell-based
Outline: (§2)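 Cells exposed for 24 h at indicated concentrations; lysates immunoblotted for acetyl-α-tubulin, acetyl-histone H3, PARP, with GAPDH as loading control.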

SUP-B15 [2] = test: Inhibition of proteasome in imatinib-resistant human SUP-B15 cells assessed as increase in cleaved PARP expression at 1 to 100 nM after 24 hrs by immunoblot assay; type: cell-based
Outline: (§3)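 Cells treated with compounds for 24 h; lysates immunoblotted for PARP alongside acetyl-α-tubulin, acetyl-histone H3 and GAPDH.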

SEM cells [3] = test: Inhibition of proteasome in human SEM cells assessed as increase in aggresome accumulation at 10 nM after 18 hrs by fluorescence microscopic method; type: cell-based
Outline: as §1

SEM cells [4] = test: Inhibition of proteasome in human SEM cells assessed as increase in cleaved PARP expression at 1 to 100 nM after 24 hrs by immunoblot assay; type: cell-based
Outline: as §3

[5] = molecular target: T1, Proteasome Macropain subunit MB1 (Homo sapiens, UniProt P28074); test: Inhibition of chymotrypsin-like activity of 20S proteasome in human SEM cells using Suc-LLVY aminoluciferin as substrate after 2 hrs by proteasome-Glo assay; type: cell-based
T1 sequence (P28074 whole entry): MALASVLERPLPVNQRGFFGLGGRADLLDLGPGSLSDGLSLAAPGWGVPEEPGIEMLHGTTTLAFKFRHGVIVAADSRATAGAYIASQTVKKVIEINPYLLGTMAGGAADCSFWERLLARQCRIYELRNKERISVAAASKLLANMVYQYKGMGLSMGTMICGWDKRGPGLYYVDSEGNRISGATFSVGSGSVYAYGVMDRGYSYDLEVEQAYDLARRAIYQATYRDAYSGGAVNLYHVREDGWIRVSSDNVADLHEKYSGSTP

[6] = molecular target: T1, Proteasome Macropain subunit MB1; test: Inhibition of chymotrypsin-like activity of 20S proteasome in imatinib-resistant human SUP-B15 cells using Suc-LLVY aminoluciferin as substrate after 2 hrs by proteasome-Glo assay; type: cell-based
[7] = molecular target: T1, Proteasome Macropain subunit MB1; test: Inhibition of chymotrypsin-like activity of 20S proteasome in human HL60 cells using Suc-LLVY aminoluciferin as substrate after 2 hrs by proteasome-Glo assay; type: cell-based
SEM cells [8] = test: Inhibition of proteasome in human SEM cells assessed as increase in aggresome accumulation at 3 uM after 18 hrs by fluorescence microscopic method; type: cell-based
Outline: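 SEM cells exposed for 18 h, then labeled with a proteostat aggresome detection kit with DNA counterstain per kit guidelines; aggresomes imaged by fluorescence microscopy with a 63X objective.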

SEM cells [9] = test: Inhibition of proteasome in human SEM cells assessed as increase in aggresome accumulation at 3 uM after 18 hrs by FACS analysis; type: cell-based
Outline: as §1

[10] = molecular target: T2, Protein deacetylase HDAC6 (Homo sapiens) (UniProt Q9UBN7); test: Inhibition of HDAC6 in human HL60 cells assessed as increase in acetyl-alpha tubulin expression at 0.1 to 10 uM after 24 hrs by immunoblot assay; type: cell-based
T2 sequence (whole entry): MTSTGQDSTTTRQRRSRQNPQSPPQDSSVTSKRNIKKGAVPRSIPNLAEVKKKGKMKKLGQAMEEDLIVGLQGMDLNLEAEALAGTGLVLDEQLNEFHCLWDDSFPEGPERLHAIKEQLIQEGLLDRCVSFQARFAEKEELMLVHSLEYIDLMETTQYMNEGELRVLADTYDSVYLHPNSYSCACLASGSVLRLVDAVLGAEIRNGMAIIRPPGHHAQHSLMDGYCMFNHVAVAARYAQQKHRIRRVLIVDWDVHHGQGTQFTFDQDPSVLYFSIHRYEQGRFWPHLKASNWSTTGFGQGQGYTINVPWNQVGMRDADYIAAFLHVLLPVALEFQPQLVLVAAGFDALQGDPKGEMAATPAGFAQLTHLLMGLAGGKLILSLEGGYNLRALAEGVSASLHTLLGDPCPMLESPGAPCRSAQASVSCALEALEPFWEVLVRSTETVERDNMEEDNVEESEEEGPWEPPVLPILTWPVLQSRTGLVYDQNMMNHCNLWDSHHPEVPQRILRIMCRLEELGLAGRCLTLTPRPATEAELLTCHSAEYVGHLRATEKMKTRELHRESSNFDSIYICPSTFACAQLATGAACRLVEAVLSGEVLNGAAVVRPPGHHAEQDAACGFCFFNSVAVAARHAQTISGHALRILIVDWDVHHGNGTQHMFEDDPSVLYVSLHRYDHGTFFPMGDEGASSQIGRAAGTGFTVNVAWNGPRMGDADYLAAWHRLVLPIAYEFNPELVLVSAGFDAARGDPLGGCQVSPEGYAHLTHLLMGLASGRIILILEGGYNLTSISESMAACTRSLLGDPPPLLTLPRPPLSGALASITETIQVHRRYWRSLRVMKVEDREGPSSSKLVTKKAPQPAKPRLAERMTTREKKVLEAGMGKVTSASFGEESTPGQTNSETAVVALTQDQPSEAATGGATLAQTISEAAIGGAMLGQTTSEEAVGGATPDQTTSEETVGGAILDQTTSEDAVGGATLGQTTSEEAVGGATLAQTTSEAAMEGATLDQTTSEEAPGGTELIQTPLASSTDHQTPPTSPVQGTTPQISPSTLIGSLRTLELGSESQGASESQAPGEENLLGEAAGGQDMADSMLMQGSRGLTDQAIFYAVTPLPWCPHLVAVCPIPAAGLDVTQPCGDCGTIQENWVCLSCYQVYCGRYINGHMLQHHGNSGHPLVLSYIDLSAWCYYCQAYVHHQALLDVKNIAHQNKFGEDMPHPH
Outline: as §2

[11] = Cytotoxicity against human RPMI18226 cells after 72 hrs by CellTiter-Glo luminescent cell viability assay; type: functional, cell-based; details: RPMI18226, 72 h
[12] = molecular target: T2, Protein deacetylase HDAC6 (Homo sapiens); details: 0.1 to 10 uM
[13] = molecular target: T2, Protein deacetylase HDAC6 (Homo sapiens); test: Inhibition of HDAC6 in human SEM cells assessed as increase in acetyl-histone H3 expression at 0.1 to 10 uM after 24 hrs by immunoblot assay; type: cell-based
Outline: as §2

[14] = molecular target: T2, Protein deacetylase HDAC6 (Homo sapiens); details: SEM, 1.6 uM
[15] = molecular target: T2, Protein deacetylase HDAC6 (Homo sapiens); details: SEM, 0.1 to 10 uM
[16] = Cytotoxicity against human BCP-ALL cells derived from patient 2 after 72 hrs by CellTiter-Glo luminescent cell viability assay; type: functional, cell-based
Outline: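 Compounds dispensed digitally at increasing concentrations, 50 nM–25 μM; viability read by CellTiter-Glo luminescence after 72 h. Raw data normalized to controls, IC50 from sigmoid dose curve by non-linear regression. Patient samples: primary cells from newly diagnosed or relapsed patients, cultured in stem cell expansion or mononuclear cell medium.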

SEM cells [17] = test: Antiproliferative activity against human SEM cells at IC50 to 2 times IC50 after 24 to 72 hrs by trypan exclusion method; type: functional, cell-based
SUP-B15 [18] = test: Cytotoxicity against imatinib-resistant human SUP-B15 cells after 72 hrs by CellTiter-Glo luminescent cell viability assay; type: functional, cell-based; details: SUP-B15, 72 h
[19] = molecular target: T2, Protein deacetylase HDAC6 (Homo sapiens); test: Inhibition of HDAC6 in human SEM cells assessed as increase in acetyl-alpha tubulin expression at 0.1 to 10 uM after 24 hrs by immunoblot assay; type: cell-based
Outline: as §2

[20] = molecular target: T2, Protein deacetylase HDAC6 (Homo sapiens); test: Inhibition of HDAC6 in imatinib-resistant human SUP-B15 cells assessed as increase in acetyl-histone H3 expression at 0.1 to 10 uM after 24 hrs by immunoblot assay; type: cell-based
Outline: as §2

KCL-22 [21] = test: Cytotoxicity against human KCL22 cells after 72 hrs by CellTiter-Glo luminescent cell viability assay; type: functional, cell-based; details: KCL-22, 72 h
Outline: (§4)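 Inhibitors dispensed in increasing concentrations (50 nM–25 μM) and cells exposed 72 h. Viability read by ATP-dependent luminescence (CellTiter-Glo). Raw data normalized to controls. IC50 obtained by sigmoid dose–response fit with non-linear regression.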

[22] = molecular target: T2, Protein deacetylase HDAC6 (Homo sapiens); details: SUP-B15, 0.1 to 10 uM
[23] = Cytotoxicity against human BCP-ALL cells derived from patient 3 after 72 hrs by CellTiter-Glo luminescent cell viability assay; type: functional, cell-based
[24] = molecular target: T2, Protein deacetylase HDAC6 (Homo sapiens); test: Inhibition of HDAC6 in imatinib-resistant human SUP-B15 cells assessed as increase in acetyl-alpha tubulin expression at 0.1 to 10 uM after 24 hrs by immunoblot assay; type: cell-based
Outline: as §2

[25] = Cytotoxicity against human BCP-ALL cells derived from patient 4 after 72 hrs by CellTiter-Glo luminescent cell viability assay; type: functional, cell-based
SEM cells [26] = test: Cytotoxicity against human SEM cells after 72 hrs by CellTiter-Glo luminescent cell viability assay; type: functional, cell-based
Outline: as §4

KCL-22 [27] = test: Cytotoxicity against imatinib-resistant human KCL22 cells after 72 hrs by CellTiter-Glo luminescent cell viability assay; type: functional, cell-based; details: KCL-22, 72 h
Outline: as §4

[28] = Cytotoxicity against human BCP-ALL cells derived from patient 1 after 72 hrs by CellTiter-Glo luminescent cell viability assay; type: functional, cell-based
[29] = molecular target: T2, Protein deacetylase HDAC6 (Homo sapiens); test: Inhibition of HDAC6 in human HL60 cells assessed as increase in acetyl-histone H3 expression at 0.1 to 10 uM after 24 hrs by immunoblot assay; type: cell-based
Outline: as §2

HL-60 = test: Cytotoxicity against human HL60 cells after 72 hrs by CellTiter-Glo luminescent cell viability assay; type: functional, cell-based; details: HL-60, 72 h

In the case of `CC(C)C[C@H](NC(=O)[C@H](Cc1ccccc1)NC(=O)c1cnccn1)B(O)O` [BORTEZOMIB], the pIC50 (PBMC) was greater than 7.46, the inhibition (SEM cells [1]) was “Active” and the inhibition (Homo sapiens) was “Active”. The inhibition (SUP-B15 [2]) was “Active”, the inhibition (SEM cells [3]) was “Active” and the inhibition (SEM cells [4]) was “Active”.
Compound `O=C(CCCCCCC(=O)Nc1ccccc1)NO` [VORINOSTAT] has a pIC50 [5] of less than 4.60, a pIC50 [6] of less than 4.60 and a pIC50 [7] of less than 4.60.
In the case of `CC(C)C[C@@H](C=O)NC(=O)[C@H](CC(C)C)NC(=O)[C@H](CC(C)C)NC(=O)OCc1ccccc1` (Cbz-Leu-Leu-Leu-aldehyde), the inhibition (SEM cells [8]) was “Active” and the inhibition (SEM cells [9]) was “Active”.
With `O=C(CCCCCCNC(=O)c1cnc(N(c2ccccc2)c2ccccc2)nc1)NO` [RICOLINOSTAT] the inhibition [10] was “Active”, the pIC50 (PBMC) was greater than 5.44 and the pIC50 [11] was 5.71. For the same compound, the inhibition [12] was “Active”, the inhibition [13] was “Active” and the inhibition [14] was “Active”. The inhibition [15] was “Active”, the pIC50 [16] was 6.24 and the Activity (SEM cells [17]) was “Active”. The pIC50 (SUP-B15 [18]) was 5.45, the inhibition [19] was “Active” and the inhibition [20] was “Active”. The pIC50 (KCL-22 [21]) was 5.43, the pIC50 [5] was less than 4.60 and the inhibition [22] was “Active”. The pIC50 [6] was less than 4.60, the pIC50 [23] was 5.35 and the inhibition [24] was “Active”. The pIC50 [25] was 6.27, the pIC50 (SEM cells [26]) was 5.79 and the pIC50 (KCL-22 [27]) was 5.47. The pIC50 [28] was 6.54, the inhibition [29] was “Active” and the pIC50 (HL-60) was 5.63. For the same compound, the pIC50 [7] was less than 4.60.
